# The full list was thinned out, with hits kept by preference.
# HCT116 PTEN-null – growth suppression of PTEN-null HCT116, primary screen, cell-based, CellTiter-Glo | HCT116 PTEN-null viability, 60 h; stronger effect = lower value | viability, % at 10 µM | 140,000 tested, 1.2% active | AID 827, 2007;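 active means viability at or below a set limit, 4 SD under the median of all tested compounds, cut at about 3.7% in these data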;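 further: PTEN knockout HCT116 line with beta catenin targeted HCT116 as companion control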
# bCat KO growth – primary screen for growth suppressors in beta-catenin knockout HCT116 cells (colon tumor, human). HCT116 beta-catenin knockout viability, CellTiter-Glo, 60 h; stronger effect = lower value. viability, % at 10 µM. 140,000 tested, 1.5% active. AID 818, 2007;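 active means viability at or under a set limit, the compound median less 4 SD, cut at about 6% in these data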;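 further: 0% = Hyamine 1622 control at 20 µM and 100% = untreated cell control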
# H69AR inhibit – proliferation blockers of H69AR lung cancer cells, primary screen, cell-based, human, 86K library; H69AR lung tumor viability, ATP luminescence, 72 h; stronger effect = lower value; 85,000 tested, 6% active; AID 598, 2007; viability, % at 10 µM;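 active means viability at or below 40%; inactive means viability above 40%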;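 further: multidrug resistant small cell line overexpressing MRP-1 efflux transporter; 100% = mean luminescence of untreated control wells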
# Fibroblast inh – antiproliferative effect on LL 47 fibroblasts – human, LL 47 cells, CellTiter-Glo luminescence, primary screen; viability, % at 10 µM; 85,000 tested, 1.1% active; LL 47 human lung fibroblast viability, ATP luminescence; stronger effect = lower value;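 active means viability at or below 50% in the single dose screen; inactive means viability above 50%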;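 further: compound exposure lasted 72 h before the ATP readout; 100% = median luminescence of untreated cell-only wells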
#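 material = human LL 47 lung fibroblast cells | dosing = compounds added from tenfold dosing solution, 0.1% DMSO final | timing = overnight cell rest, 72 h compound treatment at 37 °C | measured by = CellTiter-Glo luminescence measuring cellular ATP | evaluation = % viability versus median cells-only luminescence | control set = cell-only wells, no compound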
# HUVEC inhibit – inhibitors of HUVEC proliferation, primary screen, cell-based, 384-well; CellTiter-Glo luminescence, 72 h; stronger effect = lower value; viability, % at 10 µM (by protocol); 86,000 tested, 1.1% active; AID 648, 2007;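 active means viability at or below 30%; inactive means viability above 30%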;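 further: 100% = median luminescence of DMSO-only cell control wells on each plate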
# * marks the source's active call; other numbers are inactive results; . = no result given; ! = not active in a repeat.
SMILES,HCT116 PTEN-null,bCat KO growth,H69AR inhibit,Fibroblast inh,HUVEC inhibit
CN(C)c1ccc(N/C=C/C(=O)c2ccco2)cc1,59,62,65,107,72
Cc1ccc(NC(=O)COc2ccc(CCO)cc2-n2nc3ccccc3n2)cc1C,33,27,.,.,.
CCOC(=O)CNC(=O)CSc1nc2cccnc2n1Cc1ccccc1,91,92,93,103,105
COc1ccc(OC)c(NC(=S)N2CCC(C(O)(c3ccccc3)c3ccccc3)CC2)c1,76,71,.,.,.
O=C(COC(=O)CNS(=O)(=O)c1ccc(F)c(F)c1F)Nc1ccc(OC(F)F)cc1,101,90,.,.,.
CC(C)[C@H](NC(=O)c1ccccc1)C(=O)OCC(=O)N1CC2(C)CC1CC(C)(C)C2 (stereo partly specified),89,97,.,.,.
CCOC(=O)c1c(-c2ccccc2)oc2ccc(O)c(CN(C)C)c12,39,37,10*,73,55
CC(C)c1ccc(-c2c(C#N)c(N)nc(SCC(=O)N3CCCCCC3)c2C#N)cc1,99,82,60,84,79
Clc1ccc2oc3c(Cl)ncnc3c2c1,14,3.0*,.,.,.
O=c1cc(N2CCN(c3ccc(F)cc3)CC2)[nH]c(=O)n1C1CCCCC1,66,72,35*,84,60
O=C(Cn1nnc(-c2ccccc2NC(=O)c2cccs2)n1)Nc1ccccc1,52,61,15*,86,59
CCn1cc(Cl)c(C(=O)N2N=C(c3ccc4ccccc4c3)CC2c2ccccc2O)n1 (stereo unspecified),29,42,.,.,.
CCc1cc2cc3c(cc2nc1SCC(=O)Nc1cc(C)on1)OCO3,30,14,30*,75,43
C=COC(=O)CSc1nc(-c2cccs2)ccc1C#N,77,96,85,102,83
CC(=O)c1ccc(-n2c(SCC(=O)c3c[nH]c4ccccc34)nc3ccccc3c2=O)cc1,83,95,.,.,.
O=C(COC(=O)c1n[nH]c2ccccc12)NC(=O)NC12CC3CC(CC(C3)C1)C2,1.4*,22,17*,81,69
CC(=O)N1N=C(c2ccco2)CC1c1cccs1 (stereo unspecified),106,91,.,.,.
Cc1cc(NC(=O)CN2CCN(Cc3ccccc3)CC2)nc2c1c(=O)oc1ccccc12,.,.,22*,64,60
Cc1cc(C)c2ccc(C(=O)O)nc2c1O,83,69,38*,93,83
Cc1ccc(C)c2[nH]c(=O)c(CN(CCN3CCCC3)C(=O)Nc3cccc(Cl)c3)cc12,1.8*,3.0*,0.6*,28*,21*
COc1ccc(-c2c/c(=N\c3nc(-c4ccccc4)c(C)s3)c3ccccc3o2)cc1O,16,17,31*,40*,34
COCCNC(=O)NC1(C(F)(F)F)Oc2ccc(Cl)cc2O1 (stereo unspecified),63,58,34*,63,57
O=S(Cc1ccc(Br)cc1)Cc1nnc(SCc2ccc(Br)cc2)n1-c1ccccc1 (stereo unspecified),31,15,.,.,.
O=[N+]([O-])c1cccc(/C=C/c2nc3ccc([N+](=O)[O-])cc3[nH]2)c1,3.7*,9,.,.,.
Cc1ccc(C)c(N2CCN(CCCNC(=O)Cn3cc4c(n3)CCCCC4)CC2)c1,1.7*,2.1*,50,84,22*
SMILES,HCT116 PTEN-null,bCat KO growth,H69AR inhibit,Fibroblast inh,HUVEC inhibit
CCOC(=O)c1ccc2c(c1)nc(SCC(=O)c1cc3ccccc3o1)n2CC,74,76,59,91,90
CC1CCC(NC(=O)CC(C)(C)Cc2nc3ccccc3c(=O)[nH]2)CC1 (stereo unspecified),82,78,25*,97,71
Cc1ccc(-c2nnn(CC(=O)Nc3ccc(S(=O)(=O)N4CCC(C)CC4)cc3)n2)cc1,56,75,21*,68,66
CCn1c(Sc2nc(C)nc3scc(-c4cccs4)c23)n[nH]c1=O,23,26,2.8*,63,81
CCCCNc1nc(N)nc(-c2cc(Cl)ccc2O)n1,6,8,.,.,.
Cc1ccc(C2C=C(c3ccc4c(c3)OCO4)Nc3ncnn32)cc1 (stereo unspecified),62,63,83,.,115
CCOc1ccc(Cl)cc1S(=O)(=O)N1CCN(c2ccc(C)c(C)c2)CC1,70,67,39*,91,93
COc1cccc(-c2cc(C(=O)Nc3cccnc3)no2)c1,88,78,96,85,57
COc1cc2c(cc1NC(=O)c1ccncc1)oc1ccccc12,89,82,48,71,75
COc1ccc(-n2c(=O)cc(N3CCN(Cc4ccccc4)CC3)[nH]c2=O)cc1,100,88,93,90,88
Cc1ccc(OC(=O)c2cccc(S(=O)(=O)N3CCCC3)c2)c(-n2nc3ccccc3n2)c1,94,91,.,.,.
Cc1ccc(-c2nnc(SCC(=O)NC3CCS(=O)(=O)C3)nc2-c2ccc(C)cc2)cc1 (stereo unspecified),85,91,.,.,.
Cc1ccnc(NS(=O)(=O)c2ccc(NC(=O)c3cc(-c4ccc(Br)cc4)nc4ccccc34)cc2)n1,56,75,.,.,.
CCN(CC(=O)Nc1ccccc1OC)C(=O)COc1ccc2ccccc2c1,88,91,.,.,.
CCOC(=O)c1c(-c2ccc(OC)cc2)csc1/N=C/C1=C(O)CCCC1=O,102,93,.,.,.
CNCCCC12CCC(c3ccccc31)c1ccccc12,32,47,8.6*!,74,67
Cc1nn(C)c(C)c1/C=N/N=C1\CCC2C3CCc4cc(O)ccc4C3CCC12C (stereo unspecified),6,3.1*,.,.,.
COc1ccccc1Nc1nc(N)nc(CSC(=S)N2CC(C)CC(C)C2)n1 (stereo unspecified),67,66,.,.,.
Cc1scc(C(=O)N/N=C/c2ccc(Cl)s2)c1C,43,35,.,.,.
O=C(CSc1nc2ccc(Cl)cc2[nH]1)NCc1ccco1,78,86,86,103,86
O=C(/C(=C/c1ccc(Cl)cc1)c1nc2ccccc2[nH]1)c1cccs1,1.9*,1.9*,.,.,.
Cc1cc(C(=O)Cn2ncc(Cl)c(Cl)c2=O)c(C)n1CC(F)(F)F,0.8*,0.5*,.,.,.
Cc1ccc(/C=C/C(=O)Nc2ccccc2C(N)=O)cc1,71,55,.,.,.
COCCN1Cc2cccc(C(=O)Nc3ccc(S(=O)(=O)N4CCCCCC4)cc3)c2C1=O,.,.,25*,79,47
CN1C=CC2=C(C#N)C(N)C(C#N)(C#N)[C@H](c3ccccc3)[C@H]2C1 (stereo partly specified),87,88,77,99,92
Cc1ccc(C2CC(C(F)(F)F)n3ncc(C(N)=O)c3N2)cc1 (stereo unspecified),93,102,87,103,87
Brc1ccccc1-c1nnc(COc2cccc3cccnc23)o1,68,58,32*,100,108
Nc1nc2ccccc2n1C(=O)CCc1ccccc1,68,71,26*,85,85
Cc1nc2c(c(=O)n1CC1CCCO1)c1nc3ccccc3nc1n2CCC(C)C (stereo unspecified),.,.,93,90,84
